According to ChEMBL document CHEMBL4680304, “Synthesis and evaluation of new phenyl acrylamide derivatives as potent non-nucleoside anti-HBV agents” (Bioorg Med Chem, 2021):

How the values were obtained:
[1] = tested on: Hepatitis B virus; assay: Antiviral activity against HBV infected in human HepG2 2.2.15 cells assessed as decrease in extracellular viral DNA level at 0.8 uM measured after incubation of 6 days by RT-PCR analysis; type: functional; settings: HepG2 2.2.15, 144 h, time 6 day
In short: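 HepG2 2.2.15 cells, which stably carry the HBV genome, were grown in DMEM with 10% FBS, penicillin/streptomycin and 0.38 mg/mL G418. They were seeded at 2×10^5/well and allowed to recover for 24 h. Cells were then exposed to 0.8 µM compound for 6 days, with medium changed every 2 days. HBV DNA was quantified by real-time PCR and expressed as % inhibition versus control.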

[2] = Cytotoxicity against human HepG2 2.2.15 cell line assessed as cell viability measured after 72 hrs by MTT assay; type: cell-based; settings: HepG2 2.2.15 cells
In short: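 HepG2 2.2.15 cells were precultured for 24 h, then incubated with compound for 72 h. Viability was read as MTT absorbance at 490 nm relative to untreated cells on the same plate. CC50 is the concentration causing 50% cell death.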

[3] = tested on: Hepatitis B virus; assay: Antiviral activity against HBV infected in human HepG2 2.2.15 cells assessed as decrease in extracellular viral DNA level measured after incubation of 6 days by RT-PCR analysis; type: functional, organism-based; settings: HepG2 2.2.15, 144 h
In short: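 Cells were HepG2 2.2.15 (stable HBV genome), seeded at 2×10^5/well and recovered for 24 h. Dose-dependent exposure to compound lasted 6 days, with medium replaced every 2 days. HBV DNA was measured by real-time PCR. IC50 is the concentration giving 50% inhibition of HBV DNA replication, reported as mean ± SD of triplicate experiments.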

[4] = Selectivity index, ratio of CC50 for human HepG2 2.2.15 to IC50 of antiviral activity against HBV infected in human HepG2 2.2.15 cells assessed as decrease in extracellular viral DNA level measured after incubation of 6 days by RT-PCR analysis; type: toxicity, cell-based; settings: time 6 day, read-out: Selectivity Index
In short: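 SI was calculated as the CC50 in HepG2 2.2.15 cells (72 h MTT) divided by the IC50 for HBV DNA inhibition. That IC50 came from HepG2 2.2.15 cells treated for 6 days with medium changed every 2 days, with HBV DNA quantified by real-time PCR.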

[5] = tested on: Hepatitis B virus; assay: Antiviral activity against lamivudine/entecavir-resistant HBV rtL180M/rtM204V/rtT184L mutant infected in human HepG2 2.2.15 cells assessed as inhibition of viral DNA replication measured after incubation of 72 hrs by RT-PCR analysis; type: functional, organism-based; settings: for IC50: HepG2 2.2.15, 72 h
In short: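 HepG2 cells transiently transfected for 24 h with full-genome HBV plasmid carrying rtL180M + rtM204V + rtT184L, washed, then treated over a dose range for 72 h. HBV DNA replicative intermediates quantified by real-time PCR. IC50 is the concentration giving 50% inhibition of HBV DNA replication, as mean ± SD of triplicate experiments.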

[6] = tested on: Hepatitis B virus; assay: Antiviral activity against wild type HBV infected in human […] cells assessed as inhibition of viral DNA replication at 100 uM measured after incubation of 72 hrs by RT-PCR analysis relative to control; type: functional, HepG2 2.2.15
In short: (§1)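 Parental HepG2 cells were plated at 2×10^5/well. After 24 h they were transiently transfected for 24 h with a full-length wild-type HBV genome plasmid, then washed with PBS. Cells were then treated for 72 h in fresh medium: entecavir 10 µM, lamivudine 100 µM. Intracellular HBV DNA replicative intermediates were quantified by real-time PCR.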

[7] = tested on: Hepatitis B virus; assay: Antiviral activity against HBV infected in human HepG2 2.2.15 cells assessed as inhibition of pregenomic RNA expression at 1 uM measured after incubation of 6 by RT-PCR analysis relative to control; type: functional; settings: HepG2 2.2.15, 144 h, read-out: INH, time 6 day
In short: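 HepG2 2.2.15 cells were seeded at 6×10^5/well in 6-well plates. They were incubated with 1 µM compound for 6 days. Total cellular RNA was then extracted and pgRNA copies/mL were measured by real-time PCR, giving % inhibition relative to untreated control.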

[8] = tested on: Hepatitis B virus; assay: (§2) Antiviral activity against lamivudine/entecavir-resistant HBV rtL180M/rtM204V/rtT184L mutant infected in human HepG2 2.2.15 cells assessed as inhibition of viral DNA replication at 100 uM measured after incubation of 72 hrs by RT-PCR analysis relative to control; type: functional
In short: (§3)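 HepG2 cells (2 × 10^5/well) plated 24 h, then transiently transfected for 24 h with plasmid carrying full-genome HBV with rtL180M + rtM204V + rtT184L (wild-type genome in parallel). Washed with PBS, then given fresh medium with compound for 72 h. Intracellular HBV DNA replicative intermediates extracted and quantified by real-time PCR against the wild-type group.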

[9] = tested on: Hepatitis B virus; assay: Antiviral activity against wild type HBV infected in human […] cells assessed as inhibition of viral DNA replication at 10 uM measured after incubation of 72 hrs by RT-PCR analysis relative to control; type: functional, HepG2 2.2.15; in short: as §1
[10] = tested on: Hepatitis B virus; assay: Antiviral activity against lamivudine/entecavir-resistant HBV rtL180M/rtM204V/rtT184L mutant infected in human HepG2 2.2.15 cells assessed as inhibition of viral DNA replication at 10 uM measured after incubation of 72 hrs by RT-PCR analysis relative to control; type: functional; in short: as §3
[11] = as §2, with “Selectivity index, ratio of CC50 for human HepG2 2.2.15 to IC50 of Antiviral” for “Antiviral”, “replication” for “replication at 100 uM”; type: toxicity, cell-based; settings: read-out: Selectivity Index
In short: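 SI is CC50 divided by IC50. CC50 comes from MTT on HepG2 2.2.15 cells, 72 h exposure, absorbance at 490 nm relative to untreated cells. IC50 comes from HepG2 cells transiently transfected with rtL180M + rtM204V + rtT184L HBV plasmid and treated 72 h, with DNA replicative intermediates measured by real-time PCR, triplicate experiments.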

[12] = tested on: Hepatitis B virus; assay: Antiviral activity against lamivudine/entecavir-resistant HBV rtL180M/rtM204V/rtT184L mutant infected in human HepG2 2.2.15 cells assessed as inhibition of viral DNA replication at 0.8 uM measured after incubation of 72 hrs by RT-PCR analysis relative to control; type: functional; in short: as §3

Compound	inhibition at 0.8 µM [1] [%]	CC50 at 72 h [2] [µM]	other results
Cc1ccc(C(=O)N/C(C(=O)N[C@H](CO)Cc2ccccc2)=C(\Br)c2ccccc2)cc1	47.4	> 100	
Cc1cc(F)ccc1C(=O)N/C(C(=O)N[C@H](CO)Cc1ccccc1)=C(\Br)c1ccccc1	83.2	> 100	IC50 [3]: 0.33 µM; selectivity ratio at 144 h [4]: > 303
O=C(N[C@H](CO)Cc1ccccc1)/C(NC(=O)c1ccccc1F)=C(/Br)c1ccccc1	33.6	> 100	
O=C(N[C@H](CO)Cc1ccccc1)/C(NC(=O)c1cccc(Cl)c1)=C(/Br)c1ccccc1	5.36	> 100	
Nc1ccn([C@@H]2CS[C@H](CO)O2)c(=O)n1 [LAMIVUDINE]	86.2	> 100	IC50 [5]: > 100 µM; IC50 [3]: 0.031 µM; inhibition at 100 µM [6]: 90%; inhibition at 1 µM [7]: 0.26%; selectivity ratio at 144 h [4]: > 1000; inhibition at 100 µM [8]: 18.6%
CC(=O)Oc1cccc(/C(Br)=C(/NC(=O)c2ccccc2)C(=O)N[C@H](CO)Cc2ccccc2)c1	32.4	> 100	
C=C1[C@H](CO)[C@@H](O)C[C@@H]1n1cnc2c(=O)[nH]c(N)nc21 [ENTECAVIR]			inhibition at 10 µM [9]: 96.8%; inhibition at 10 µM [10]: 20.7%
O=C(N[C@H](CO)Cc1ccccc1)/C(NC(=O)c1ccc(F)c(F)c1)=C(/Br)c1ccccc1	73.7	> 100	IC50 [3]: 0.48 µM; selectivity ratio at 144 h [4]: > 208
COc1ccccc1C(=O)N/C(C(=O)N[C@H](CO)Cc1ccccc1)=C(\Br)c1ccccc1	11.9	> 100	
O=C(N[C@H](CO)Cc1ccccc1)/C(NC(=O)c1ccc(F)cc1)=C(/Br)c1ccccc1	74.9	> 100	inhibition [5]: Dose-dependent effect; IC50 [5]: 0.43 µM; IC50 [3]: 0.38 µM; selectivity ratio at 72 h [11]: > 232; inhibition at 0.8 µM [12]: 72.9%; selectivity ratio at 144 h [4]: > 263
COc1cccc(/C(Br)=C(/NC(=O)c2ccccc2)C(=O)N[C@H](CO)Cc2ccccc2)c1	48.9	> 100	
O=C(N[C@H](CO)Cc1ccccc1)/C(NC(=O)c1ccccc1Br)=C(/Br)c1ccccc1	17.2	> 100	
O=C(N[C@H](CO)Cc1ccccc1)/C(NC(=O)c1ccc(Br)cc1)=C(/Br)c1ccccc1	43	> 100	
O=C(N[C@H](CO)Cc1ccccc1)/C(NC(=O)c1ccccc1Cl)=C(/Br)c1ccccc1	13.9	> 100	
O=C(N[C@H](CO)Cc1ccccc1)/C(NC(=O)c1ccccc1)=C(/Br)c1cccc([N+](=O)[O-])c1	2.28	93.7	
O=C(N[C@H](CO)Cc1ccccc1)/C(NC(=O)c1ccc(F)cc1F)=C(/Br)c1ccccc1	58.1	> 100	
O=C(N[C@H](CO)Cc1ccccc1)/C(NC(=O)c1ccc(Cl)cc1)=C(/Br)c1ccccc1	70.7	> 100	IC50 [3]: 0.43 µM; selectivity ratio at 144 h [4]: > 232
O=C(N[C@H](CO)Cc1ccccc1)/C(NC(=O)c1ccccc1)=C(/Br)c1cccc(Cl)c1	48.2	> 100	

Compound	inhibition at 0.8 µM [1] [%]	CC50 at 72 h [2] [µM]	other results
O=C(N[C@H](CO)Cc1ccccc1)/C(NC(=O)c1cccc(F)c1)=C(/Br)c1ccccc1	9.07	> 100	
Cc1cccc(/C(Br)=C(/NC(=O)c2ccccc2)C(=O)N[C@H](CO)Cc2ccccc2)c1	57.3	> 100	
CCN(CC)CCOc1cccc(/C(Br)=C(/NC(=O)c2ccccc2)C(=O)N[C@H](CO)Cc2ccccc2)c1	56.5	83.6	
O=C(N[C@H](CO)Cc1ccccc1)/C(NC(=O)c1ccccc1)=C(/Br)c1cccc(F)c1	42.6	> 100	
O=C(N[C@H](CO)Cc1ccccc1)/C(NC(=O)c1cccc(Br)c1)=C(/Br)c1ccccc1	2.48	> 100	
CN(C)CCCOc1cccc(/C(Br)=C(/NC(=O)c2ccccc2)C(=O)N[C@H](CO)Cc2ccccc2)c1	37.7	85.6	
O=C(N[C@H](CO)Cc1ccccc1)/C(NC(=O)c1ccccc1)=C(/Br)c1cccc(Br)c1	14.4	> 100	
CN(C)CCOc1cccc(/C(Br)=C(/NC(=O)c2ccccc2)C(=O)N[C@H](CO)Cc2ccccc2)c1	58.4	94.7	
O=C(N[C@H](CO)Cc1ccccc1)/C(NC(=O)c1ccc(Cl)cc1Cl)=C(/Br)c1ccccc1	88	> 100	inhibition [5]: Dose-dependent effect; IC50 [5]: 0.18 µM; IC50 [3]: 0.19 µM; inhibition at 1 µM [7]: 63.1%; selectivity ratio at 72 h [11]: > 556; inhibition at 0.8 µM [12]: 87%; selectivity ratio at 144 h [4]: > 526
Cc1cccc(C(=O)N/C(C(=O)N[C@H](CO)Cc2ccccc2)=C(\Br)c2ccccc2)c1	2.94	> 100	
Cc1ccccc1C(=O)N/C(C(=O)N[C@H](CO)Cc1ccccc1)=C(\Br)c1ccccc1	5.75	> 100	
O=C(N[C@H](CO)Cc1ccccc1)/C(NC(=O)c1ccccc1)=C(/Br)c1cccc(C(F)(F)F)c1	23.1	> 100	
O=C(N[C@H](CO)Cc1ccccc1)/C(NC(=O)c1ccccc1)=C(/Br)c1cccc(O)c1	29.6	99.5	
COc1ccc(C(=O)N/C(C(=O)N[C@H](CO)Cc2ccccc2)=C(\Br)c2ccccc2)cc1	6.25	> 100	
O=C(N[C@H](CO)Cc1ccccc1)/C(NC(=O)c1cc(Cl)cc(Cl)c1)=C(/Br)c1ccccc1	83.8	> 100	IC50 [3]: 0.27 µM; selectivity ratio at 144 h [4]: > 370
O=C(N[C@H](CO)Cc1ccccc1)/C(NC(=O)c1ccc(F)cc1Cl)=C(/Br)c1ccccc1	56.1	> 100	
COc1cccc(C(=O)N/C(C(=O)N[C@H](CO)Cc2ccccc2)=C(\Br)c2ccccc2)c1	4.89	> 100	
